According to ChEMBL document CHEMBL3045403, “chemical composition, plant genetic differences, antimicrobial and antifungal activity investigation of the essential oil of Rosmarinus officinalis L” (J Agric Food Chem, 2004):
The source made the active and inactive calls. No cut-off for these calls is given here.

Assays:
[1] = test system: Fusarium oxysporum f. sp. lycopersici; assay: Antifungal activity against Fusarium oxysporum f. sp. lycopersici assessed as mycelial growth inhibition after 4 to 12 days; type: functional, organism-based
How it was run: (§1)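 Mycelial plugs (6 mm, 10-day-old cultures) inoculated on PDA in Petri dishes; essential oil added at 450 and 900 µL/mL; dishes sealed with Parafilm and held in the dark at 22 °C. Control: PDA plus distilled water. Mean colony diameter measured at 4, 8 and 12 days; inhibition I = 100(C − T)/C. Plates without growth were transferred to plain PDA for 48 h to tell fungistatic from fungicidal.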

[2] = test system: Staphylococcus epidermidis; assay: Antimicrobial activity against Staphylococcus epidermidis ATCC 12228 assessed as growth inhibition after 24 hr by broth microdilution method; type: functional
How it was run: (§2)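 Broth microdilution. Oils prepared as […] in DMSO and diluted in the plates to 3.5–900 µL/mL. Inoculum 5×10^5 cfu/mL, checked by plating on PDA. Incubated aerobically for 24 h at 37 °C (C. albicans at 30 °C). MIC taken as the first well, in ascending order, with no pellet or turbidity. MBC (99.9% kill) from 25 µL subcultured on PDA overnight at 37 °C. Three repeats.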

Candida albicans = assay: Antimicrobial activity against Candida albicans ATCC 14053 assessed as growth inhibition after 24 hr by broth microdilution method; type: functional; how it was run: as §2
Staphylococcus aureus = assay: Antimicrobial activity against Staphylococcus aureus ATCC 6538 assessed as growth inhibition after 24 hr by broth microdilution method; type: functional; how it was run: as §2
Escherichia coli = assay: Antimicrobial activity against Escherichia coli ATCC 8739 assessed as growth inhibition after 24 hr by broth microdilution method; type: functional; how it was run: as §2
Fusarium culmorum = assay: Antifungal activity against Fusarium culmorum assessed as mycelial growth inhibition after 4 to 12 days; type: functional, organism-based; how it was run: as §1
Fusarium graminearum [3] = assay: Antifungal activity against Fusarium graminearum assessed as mycelial growth inhibition after 4 to 12 days; type: functional, organism-based
How it was run: (§3)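 Mycelial fragments (6 mm diameter, from 10-day cultures) were seeded on PDA in Petri dishes. Essential oil was added at 450 and 900 µL/mL, and plates were sealed and incubated in the dark at 22 °C. Controls received distilled water instead of oil. Mean diametric colony growth was read at 4, 8 and 12 days. Inhibition % = 100(C − T)/C, where C is the control diameter and T the oil-treated diameter.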

Rhizoctonia solani = assay: Antifungal activity against Rhizoctonia solani assessed as mycelial growth inhibition after 4 to 12 days; type: functional, organism-based; how it was run: as §1
Fusarium graminearum [4] = assay: Induction of growth of Fusarium graminearum after 4 to 12 days; type: organism-based; conditions: in vivo; how it was run: as §3
Botrytis cinerea = assay: Antifungal activity against Botryotinia fuckeliana assessed as mycelial growth inhibition after 4 to 12 days; type: functional, organism-based; how it was run: as §1
Pseudomonas aeruginosa = assay: Antimicrobial activity against Pseudomonas aeruginosa ATCC 9027 assessed as growth inhibition after 24 hr by broth microdilution method; type: functional; how it was run: as §2

| Structure (SMILES) | growth inhibition (GI) [1] | MIC [2] [uL/ml] | MIC (Candida albicans) [uL/ml] | MIC (Staphylococcus aureus) [uL/ml] | MIC (Escherichia coli) [uL/ml] | growth inhibition (GI) (Fusarium culmorum) | growth inhibition (GI) (Fusarium graminearum [3]) | growth inhibition (GI) (Rhizoctonia solani) | Activity (Fusarium graminearum [4]) | growth inhibition (GI) (Botrytis cinerea) | MIC (Pseudomonas aeruginosa) [uL/ml] |
| --- | --- | --- | --- | --- | --- | --- | --- | --- | --- | --- | --- |
| C=C1[C@@H]2CC[C@@H](C2)C1(C)C [(-)-CAMPHENE] | inactive | >900 | >900 | >900 | >900 | inactive | inactive | inactive | Toxic | inactive | >900 |
| CC1=CCC2CC1C2(C)C (stereo not drawn) [ALPHA-PINENE] | inactive | >900 | >900 | >900 | >900 | inactive | inactive | inactive | Toxic | inactive | >900 |
| CC1(C)C2CCC1(C)C(O)C2 (stereo not given) [BORNEOL] | inactive | >900 | >900 | >900 | >900 | inactive | inactive | inactive | Toxic | inactive | >900 |
| CC12CCC(CC1=O)C2(C)C (stereo not given) [CAMPHOR] | inactive | >900 | >900 | >900 | >900 | inactive | inactive | inactive | Toxic | inactive | >900 |
| CC1=CC(=O)[C@@H]2C[C@H]1C2(C)C [VERBENONE] | inactive | >900 | >900 | >900 | >900 | inactive | inactive | inactive | Toxic | inactive | >900 |
